The results in this text go back to ChEMBL document CHEMBL4808227, “Induction of apoptosis, cytotoxicity and radiosensitization by novel 3,4-dihydroquinazolinone derivatives” (Bioorg Med Chem Lett, 2021).

Test [1] deals with HepG2. The experiment in a line: Cytotoxicity against human HepG2 cells measured after 24 hrs by MTT assay. It is filed as functional, cell-based. Conditions: HepG2, 24 h. Put shortly:
(§1)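 MTT viability assay on HepG-2 and MCF-7 cells with serial dilutions of compound for 24 hr. Viability is expressed as percent of untreated cells (taken as 100%). IC50 is the concentration inhibiting growth by 50%, mean ± SD of three independent experiments.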
In general terms: Tetrazolium assays rely on reduction of a dye to a coloured formazan, in cell work by metabolically active cells.

For test [2], the system named is MCF7. Put plainly: Cytotoxicity against human MCF7 cells measured after 24 hrs by MTT assay. Format: functional, cell-based. The conditions noted are these: MCF7, 24 h. Put shortly: as §1
For test [3], the system named is HepG2. Put plainly: Induction of apoptosis in human HepG2 cells assessed as viable cells by Annexin V-FITC/propidium iodide staining based flow cytometric analysis (reference value: 94.4 %). Format: functional. Background: Flow cytometry measures light scatter and fluorescence of single cells or particles in a stream.
Test [4] relates to HepG2. The experiment in a line: Induction of apoptosis in human HepG2 cells assessed as necrotic cells by Annexin V-FITC/propidium iodide staining based flow cytometric analysis (reference value: 0.007 %). It is filed as functional.
In test [5] the test system is HepG2. The experiment in a line: Induction of apoptosis in human HepG2 cells assessed as late apoptotic cells by Annexin V-FITC/propidium iodide staining based flow cytometric analysis (reference value: 0.507 %). Format: functional.
Test [6] concerns HepG2. Put plainly: Induction of apoptosis in human HepG2 cells assessed as early apoptotic cells by Annexin V-FITC/propidium iodide staining based flow cytometric analysis (reference value: 5.06 %). It is filed as functional.
The target in test [7] is Epidermal growth factor receptor (Homo sapiens, UniProt P00533). The experiment in a line: Inhibition of EGFR (unknown origin).
Chain of Epidermal growth factor receptor (P00533 whole entry): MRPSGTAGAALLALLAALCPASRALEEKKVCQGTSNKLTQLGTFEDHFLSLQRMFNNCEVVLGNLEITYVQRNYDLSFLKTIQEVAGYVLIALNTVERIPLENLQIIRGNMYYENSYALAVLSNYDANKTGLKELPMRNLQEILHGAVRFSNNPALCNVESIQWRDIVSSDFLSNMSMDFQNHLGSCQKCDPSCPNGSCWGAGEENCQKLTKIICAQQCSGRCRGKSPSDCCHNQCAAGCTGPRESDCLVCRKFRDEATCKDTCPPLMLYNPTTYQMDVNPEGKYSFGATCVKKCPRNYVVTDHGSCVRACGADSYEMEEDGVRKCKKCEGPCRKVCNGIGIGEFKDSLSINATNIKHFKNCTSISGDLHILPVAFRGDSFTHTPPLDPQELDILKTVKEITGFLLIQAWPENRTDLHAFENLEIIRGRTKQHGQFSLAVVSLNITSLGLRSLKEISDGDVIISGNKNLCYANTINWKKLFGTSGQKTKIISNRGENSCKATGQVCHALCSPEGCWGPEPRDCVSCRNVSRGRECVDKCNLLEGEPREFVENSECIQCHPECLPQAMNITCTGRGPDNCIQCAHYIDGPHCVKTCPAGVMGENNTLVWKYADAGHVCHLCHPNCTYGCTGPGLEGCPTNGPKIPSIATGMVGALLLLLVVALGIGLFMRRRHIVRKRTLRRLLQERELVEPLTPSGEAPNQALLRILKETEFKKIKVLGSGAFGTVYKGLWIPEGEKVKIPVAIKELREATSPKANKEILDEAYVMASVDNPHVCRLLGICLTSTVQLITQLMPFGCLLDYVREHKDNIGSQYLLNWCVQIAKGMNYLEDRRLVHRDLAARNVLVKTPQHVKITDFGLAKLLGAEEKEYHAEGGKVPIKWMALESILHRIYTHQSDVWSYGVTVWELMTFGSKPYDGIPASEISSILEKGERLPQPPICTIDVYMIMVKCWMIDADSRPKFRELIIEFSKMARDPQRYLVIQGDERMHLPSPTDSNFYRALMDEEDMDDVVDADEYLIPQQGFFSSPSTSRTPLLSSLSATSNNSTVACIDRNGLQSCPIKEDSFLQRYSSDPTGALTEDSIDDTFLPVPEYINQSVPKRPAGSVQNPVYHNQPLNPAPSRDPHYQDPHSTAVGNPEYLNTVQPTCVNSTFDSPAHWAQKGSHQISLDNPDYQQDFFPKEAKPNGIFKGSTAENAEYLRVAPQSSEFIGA
The nature of test [8]: Downregulation of Survivin mRNA expression in human HepG2 cells by real time RT-PCR analysis relative to control. It is filed as functional. The method, boiled down:
(§2)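 HepG-2 cells were treated with compound. Survivin, XIAP and p21 mRNA were quantified by real-time RT-PCR, with each triplicate's Ct normalized to GAPDH. Expression is relative to control.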
A general note: In qPCR the cycle at which signal appears reflects the starting amount.

Test [9] can be described thus: Downregulation of XIAP mRNA expression in human HepG2 cells by real time RT-PCR analysis relative to control. Format: functional. The method, boiled down:
as §2

Test [10] is described as follows: Upregulation of p21 mRNA expression in human HepG2 cells by real time RT-PCR analysis relative to control. Format: functional. Put shortly:
as §2

Test [11] deals with HepG2. Put plainly: Induction of apoptosis in human HepG2 cells assessed as increase in caspase-3 level by ELISA relative to control. Format: functional. The method, boiled down:
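HepG-2 cells were treated with compound, with DMSO-treated cells as control. Caspase-3 secreted into the culture medium was measured by ELISA, given as mean ± SD, n = 3.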

Test [12] relates to HepG2. The experiment in a line: Cell cycle arrest in human HepG2 cells assessed as accumulation of cells at G2/M phase measured by flow cytometry ( Rvb = 21.7%). It is filed as functional.
Test [13] relates to HepG2. Put plainly: Cell cycle arrest in human HepG2 cells assessed as accumulation of cells at S phase measured by flow cytometry (reference value: 6.08%). It is filed as functional.
The test system of test [14] is HepG2. The experiment in a line: Cell cycle arrest in human HepG2 cells assessed as accumulation of cells at G0/G1 phase measured by flow cytometry (reference value: 71.6%). It is filed as functional.
Test [15] relates to HepG2. The experiment in a line: Radiosensitizing activity against human HepG2 cells assessed as reduction in cell viability pretreated with compound followed by exposure to 8 Gy gamma irradiation and measured by MTT assay. It is filed as functional, cell-based. The conditions noted are these: HepG2, light or radiation study. The method, boiled down:
(§3)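 HepG-2 and MCF-7 cells containing compound received a single dose of 8 Gy gamma radiation. Cytotoxicity was then measured, with IC50 as the mean ± SD of three independent experiments.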

Test [16] concerns MCF7. Put plainly: Radiosensitizing activity against human MCF7 cells assessed as reduction in cell viability pretreated with compound followed by exposure to 8 Gy gamma irradiation and measured by MTT assay. It is filed as functional, cell-based. Conditions: MCF7, light or radiation study. Put shortly:
as §3

The test system of test [17] is HepG2. The experiment in a line: Radiosensitizing activity against human HepG2 cells assessed as downregulation of Survivin mRNA expression pretreated with compound followed by exposure to 8 Gy gamma irradiation by real time RT-PCR analysis. It is filed as functional, cell-based.
In test [18] the test system is HepG2. The experiment in a line: Radiosensitizing activity against human HepG2 cells assessed as downregulation of XIAP mRNA expression pretreated with compound followed by exposure to 8 Gy gamma irradiation by real time RT-PCR analysis. Format: functional, cell-based.

The structures appear in SMILES notation. The source made the active and inactive calls. The rule behind the calls is not given here.

Usually IC50 stands for the midpoint of a concentration-inhibition curve. For the molecule `CCS(=O)(=O)Nc1ccc(/C(C)=N/NC(=O)CSc2nc3ccccc3c(=O)n2Cc2ccc3c(c2)OCO3)cc1`, the figures for the IC50 with HepG2 [1] and in the test on MCF7 [2] were 9.08 µM and 13.9 µM, respectively.
Consider `O=C(CSc1nc2ccccc2c(=O)n1Cc1ccc2c(c1)OCO2)Nc1ccc(Br)cc1`, for which the results for the IC50 with HepG2 [1] and in the test with MCF7 [2] were 11.1 µM and 20.4 µM, respectively.
Taken in the same sequence, the figures for `O=c1c2ccccc2[nH]c(=S)n1Cc1ccc2c(c1)OCO2` were 27.3 µM and 26.6 µM.
Taken in the same sequence, the figures for `O=C(CSc1nc2ccccc2c(=O)n1Cc1ccc2c(c1)OCO2)Nc1cccc(F)c1` were 8.51 µM and 7.6 µM.
Take `O=C(CSc1nc2ccccc2c(=O)n1Cc1ccc2c(c1)OCO2)Nc1ccc(I)cc1`: the Activity in the test on HepG2 [3] amounted to 92.5%; with HepG2 [4] it was 0.024%; with HepG2 [5] it was 0.308%; with HepG2 [6], 7.12%; in test [10] it was 200%; with HepG2 [11], 50%. The Activity in the test on HepG2 [12] was determined as 87.8%; with HepG2 [13], 2.73%; in the test with HepG2 [14], 0.042%. Moreover, the IC50 came out at 13.2 µM with HepG2 [1]; 6.84 µM in the test with MCF7 [2]; 0.754 µM in test [7]; 4.32 µM in the test with HepG2 [15]; 4.69 µM in the test with MCF7 [16]. Besides, the “inhibition (INH)” value in [8] and in test [9] was 50% throughout. The result in the test with HepG2 [17] and with HepG2 [18] was Active.
For `CCS(=O)(=O)NNC(=O)CSc1nc2ccccc2c(=O)n1Cc1ccc2c(c1)OCO2`, the Activity in the test with HepG2 [3] is 86.1%; in the test on HepG2 [4], 0.012%; in the test with HepG2 [5] it was 0.4%; in the test on HepG2 [6], 13.5%; in [10], 500%; with HepG2 [11], 50%. The Activity with HepG2 [12] is 94.2%; in the test on HepG2 [13] it was 2.45%; in the test on HepG2 [14], 0.039%. Also, the IC50 in the test on HepG2 [1] was 8.76 µM; in the test with MCF7 [2] it was 15.3 µM; in test [7] it was 0.147 µM; in the test with HepG2 [15] it was 2.25 µM; with MCF7 [16], 5.93 µM. The “inhibition (INH)” value in test [8] and in test [9] was 50% throughout. Also, the result in the test with HepG2 [17] and with HepG2 [18] was Active.
Turning to `O=C(CSc1nc2ccccc2c(=O)n1Cc1ccc2c(c1)OCO2)Nc1cc(Cl)c(Cl)cc1Cl`, the values for the IC50 with HepG2 [1] and with MCF7 [2] were 12.1 µM and 26.1 µM, respectively.
`COc1cccc2c1C(=O)c1c(O)c3c(c(O)c1C2=O)C[C@@](O)(C(=O)CO)C[C@@H]3O[C@H]1C[C@H](N)[C@H](O)[C@H](C)O1` [DOXORUBICIN] showed an IC50 in the test with HepG2 [1] of 8.9 µM.
Turning to `O=C(CSc1nc2ccccc2c(=O)n1Cc1ccc2c(c1)OCO2)NNS(=O)(=O)c1ccccc1`, the IC50 with HepG2 [1] was 22.2 µM; with MCF7 [2], 88.9 µM.
Take `O=C(CSc1nc2ccccc2c(=O)n1Cc1ccc2c(c1)OCO2)Nc1ccc(F)cc1`: the figures for the IC50 with HepG2 [1] and in the test with MCF7 [2] were 7.18 µM and 14.5 µM, respectively.
Taken in the same sequence, the figures for `CCC(=O)Nc1ccc(S(=O)(=O)Nc2ccc(/C(C)=N/NC(=O)CSc3nc4ccccc4c(=O)n3Cc3ccc4c(c3)OCO4)cc2)cc1` were 4.21 µM and 15.1 µM.
Taken in the same sequence, the figures for `NNC(=O)CSc1nc2ccccc2c(=O)n1Cc1ccc2c(c1)OCO2` were 8.15 µM and 20.7 µM.
The molecule `C#Cc1cccc(Nc2ncnc3cc(OCCOC)c(OCCOC)cc23)c1` [ERLOTINIB] showed an IC50 in the test on MCF7 [2] of 12.4 µM.
On to `O=C(CSc1nc2ccccc2c(=O)n1Cc1ccc2c(c1)OCO2)Nc1ccccc1Cl`, for which the results for the IC50 in the test on HepG2 [1] and in the test on MCF7 [2] were 17.9 µM and 10.3 µM, respectively.
As to `O=C(CSc1nc2ccccc2c(=O)n1Cc1ccc2c(c1)OCO2)Nc1ccccc1F`, the Activity is 84.5% in the test with HepG2 [3]; 0.02% in the test on HepG2 [4]; 0.762% in the test with HepG2 [5]; 12.6% in the test on HepG2 [6]; 400% in [10]; 100% in the test with HepG2 [11]. Further, the Activity with HepG2 [12] stood at 92.9%; in the test with HepG2 [13], 0.071%; in the test with HepG2 [14], 0%. The half-maximal inhibitory concentration (IC50) amounted to 2.46 µM in the test with HepG2 [1]; 5.86 µM with MCF7 [2]; 0.207 µM in test [7]; 1.56 µM with HepG2 [15]; 3.06 µM in the test with MCF7 [16]. For the same molecule, the “inhibition (INH)” value in [8] and in [9] was 50% in each case. The outcome in the test on HepG2 [17] and in the test on HepG2 [18] was Active.
`O=C(CSc1nc2ccccc2c(=O)n1Cc1ccc2c(c1)OCO2)NNC(=S)Nc1ccc(S(=O)(=O)Nc2ccccn2)cc1`: the IC50 worked out at 36.9 µM in the test on HepG2 [1] and 3.87 µM in the test with MCF7 [2].
In the same order, the values of `O=C(CSc1nc2ccccc2c(=O)n1Cc1ccc2c(c1)OCO2)NNC(=S)Nc1ccc(S(=O)(=O)Nc2ccc(Cl)nn2)cc1` are 9.34 µM and 46 µM.
Turning to `Cc1ccc(S(=O)(=O)NNC(=O)CSc2nc3ccccc3c(=O)n2Cc2ccc3c(c2)OCO3)cc1`, the IC50 in the test on HepG2 [1] was determined as 28.2 µM; with MCF7 [2], 49.8 µM.
In the same order, the values of `CC(=O)Nc1ccc(S(=O)(=O)NNC(=O)CSc2nc3ccccc3c(=O)n2Cc2ccc3c(c2)OCO3)cc1` are 33.9 µM and 11.4 µM.
For `O=C(CSc1nc2ccccc2c(=O)n1Cc1ccc2c(c1)OCO2)Nc1ccc(Br)cc1Br`, the Activity was 86.6% in the test on HepG2 [3]; 0.02% in the test on HepG2 [4]; 0.16% with HepG2 [5]; 15.4% in the test with HepG2 [6]; 400% in [10]; 50% in the test on HepG2 [11]. Moreover, the Activity was found to be 85.8% in the test with HepG2 [12], 2.32% in the test on HepG2 [13] and 0.06% in the test on HepG2 [14]. Also, the IC50 with HepG2 [1] was found to be 4.01 µM; in the test on MCF7 [2] it was 14.9 µM; in test [7], 1.03 µM; in the test on HepG2 [15], 1.76 µM; in the test with MCF7 [16], 4.91 µM. The “inhibition (INH)” value in test [8] and in test [9] was 50% in each case. For the same molecule, the outcome in the test on HepG2 [17] and in the test with HepG2 [18] was Active.
